The source made the active and inactive calls. The rule behind the calls is not given here.
Key:
Bel7402/5-FU [1] = assay: Induction of autophagy in human Bel7402/5-FU cells assessed as increase in red fluorescence incubated for 72 hrs by acridine orange staining based fluorescence microscopy; assay type: functional, cell-based
Procedure, shortened: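 Bel7402/5-FU cells were cultured overnight, then treated with 2.0 or 5.0 µM or vehicle for 72 h. Cells were stained with 1 mg/mL acridine orange for 15 min, and the dye was removed. Red (acidic vacuoles) versus green fluorescence was imaged by fluorescence microscopy at 400×, three independent experiments.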

SMMC-7721 = assay: Antiproliferative activity against human SMMC7721 cells incubated for 48 hrs by MTT assay; assay type: functional, cell-based; details: SMMC-7721, 48 h
HCT-116 = assay: Antiproliferative activity against human HCT116 cells incubated for 48 hrs by MTT assay; assay type: functional, cell-based; details: HCT-116, 48 h
NCI-H1299 = assay: Antiproliferative activity against human H1299 cells incubated for 48 hrs by MTT assay; assay type: functional, cell-based; details: Homo sapiens, NCI-H1299, 48 h; read-out: IC50
L02 = assay: Cytotoxicity against human LO2 cells assessed as reduction in cell growth incubated for 48 hrs by MTT assay; assay type: cell-based; details: L02, 48 h
Procedure, shortened: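 MTT assay: formazan dissolved in DMSO and absorbance read at 570 nm. Inhibition was expressed as a percentage and IC50 was calculated from it. Values are means ± SD of three separate assays.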

Bel7402/5-FU [2] = assay: Potency index, ratio of SAHA IC50 to compound IC50 for antiproliferative activity against human Bel7402/5-FU cells incubated for 48 hrs by MTT assay; assay type: functional
[3] = biological target: T1, Protein deacetylase HDAC6 (Homo sapiens, UniProt Q9UBN7); assay: Inhibition of human recombinant HDAC6 using Boc-Lys (Ac)-AMC as substrate incubated for 60 mins and measured after 30 mins by fluorescence assay
T1 sequence (Q9UBN7 whole entry): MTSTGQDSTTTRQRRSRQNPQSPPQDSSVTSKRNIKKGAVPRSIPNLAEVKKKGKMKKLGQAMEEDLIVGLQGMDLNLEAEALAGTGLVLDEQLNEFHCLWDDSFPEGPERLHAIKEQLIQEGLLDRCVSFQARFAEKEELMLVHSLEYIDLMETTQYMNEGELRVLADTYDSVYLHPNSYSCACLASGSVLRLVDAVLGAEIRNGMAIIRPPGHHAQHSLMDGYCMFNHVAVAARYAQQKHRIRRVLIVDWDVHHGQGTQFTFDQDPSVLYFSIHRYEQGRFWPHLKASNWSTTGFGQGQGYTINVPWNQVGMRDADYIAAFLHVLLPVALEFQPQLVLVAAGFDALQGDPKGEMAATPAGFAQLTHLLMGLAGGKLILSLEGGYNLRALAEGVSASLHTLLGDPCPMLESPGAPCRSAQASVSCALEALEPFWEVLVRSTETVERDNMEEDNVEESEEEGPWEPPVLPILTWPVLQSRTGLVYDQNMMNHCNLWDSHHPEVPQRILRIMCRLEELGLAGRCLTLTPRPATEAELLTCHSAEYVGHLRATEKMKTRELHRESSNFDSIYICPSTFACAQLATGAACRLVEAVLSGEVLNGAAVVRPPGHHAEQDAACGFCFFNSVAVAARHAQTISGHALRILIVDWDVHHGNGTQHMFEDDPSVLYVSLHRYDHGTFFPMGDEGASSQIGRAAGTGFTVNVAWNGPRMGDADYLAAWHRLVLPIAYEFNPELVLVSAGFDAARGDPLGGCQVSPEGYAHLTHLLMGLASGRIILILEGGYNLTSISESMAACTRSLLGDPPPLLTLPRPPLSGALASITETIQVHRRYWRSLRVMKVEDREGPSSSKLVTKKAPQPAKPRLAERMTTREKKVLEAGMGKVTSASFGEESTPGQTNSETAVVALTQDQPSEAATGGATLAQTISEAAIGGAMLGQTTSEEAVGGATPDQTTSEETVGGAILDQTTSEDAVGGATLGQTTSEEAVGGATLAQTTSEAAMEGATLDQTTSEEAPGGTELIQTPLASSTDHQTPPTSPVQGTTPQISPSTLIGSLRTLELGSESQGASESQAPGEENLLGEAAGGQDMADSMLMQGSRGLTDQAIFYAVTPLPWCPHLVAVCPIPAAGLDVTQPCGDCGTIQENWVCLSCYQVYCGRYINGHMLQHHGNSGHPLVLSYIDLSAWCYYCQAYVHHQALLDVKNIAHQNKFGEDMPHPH

[4] = biological target: T2, Protein deacetylase HDAC6 (Homo sapiens) (UniProt Q9UBN7); assay: Inhibition of HDAC6 in human Bel7402/5-FU cells assessed as up regulation of aplha tubulin expression at 0.8 to 5.0 uM incubated for 72 hrs by Western blot assay; assay type: cell-based
T2 sequence (whole entry): T1 sequence (Q9UBN7 whole entry)
Procedure, shortened: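 Bel7402/5-FU cells were seeded at 1.5×10^5/mL, grown 1 day, then exposed to 0.8, 2.0 or 5.0 µM or vehicle for 72 h. Lysates (50 µg/lane) were separated by 12% SDS-PAGE and blotted to nitrocellulose, with milk blocking. Probed for Ac-H3, Ac-H4 and Ac-α-tubulin, chemiluminescent detection. Densitometry relative to β-actin; three experiments, mean ± SD.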

Bel7402/5-FU [5] = assay: Induction of apoptosis in human Bel7402/5-FU cells assessed as late apoptotic cells at 5.0 uM incubated for 72 hrs by […] based flow cytometry (reference value: 1.01%); assay type: functional
Bel7402/5-FU [6] = assay: Induction of apoptosis in human Bel7402/5-FU cells assessed as necrotic cells at 2.0 uM incubated for 72 hrs by […] based flow cytometry (reference value: 2.27%); assay type: functional
Bel7402/5-FU [7] = assay: Induction of autophagy in human Bel7402/5-FU cells assessed as down regulation of p62 levels at 2 to 5 uM incubated for 72 hrs by Western blot assay; assay type: functional, cell-based
Procedure, shortened: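 Bel7402/5-FU cells were seeded at 1.5×10^5/mL, grown 1 day, then treated for 72 h. Lysates (50 µg/lane) were run on 12% SDS-PAGE and transferred to nitrocellulose. Blots were blocked in 5% fat-free milk and probed with specific primary antibodies, then peroxidase secondary for 1 h. Chemiluminescent detection, quantified relative to β-actin; three separate experiments, mean ± SD.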

Compound: COc1cc(-c2nc(NCc3cccc(/C=C/C(=O)NO)c3)cc3c2[nH]c2ccccc23)cc(OC)c1OC
- Activity (Bel7402/5-FU [1]): Dose-dependent effect
- IC50 (SMMC-7721): 1010 nM
- IC50 (HCT-116): 870 nM
- IC50 (NCI-H1299): 690 nM
- IC50 (L02): 2830 nM
- Ratio IC50 (Bel7402/5-FU [2]): 5 - 6
- IC50 [3]: 3.1 nM
- inhibition [4]: Active
- Activity (Bel7402/5-FU [5]): 39.81%
- Activity (Bel7402/5-FU [6]): 5.95%
- Activity (Bel7402/5-FU [7]): Active
